We go through 11 compounds from ChEMBL document CHEMBL4017542, “Identification of a Novel 1,2,3,4-Tetrahydrobenzo[b][1,6]naphthyridine Analogue as a Potent Phosphodiesterase 5 Inhibitor with Improved Aqueous Solubility for the Treatment of Alzheimer's Disease” (J Med Chem, 2017).

Molecules are shown by their SMILES. ≈ marks a conversion by molar mass, not a printed value. Calls of active or inactive are those of the source. No cut-off for these calls is given here.

A short description of series [1]: Kinetic solubility of compound in phosphate buffer after 18 hrs by turbidimetric method. It counts as physicochemical. Particulars: read-out: Kinetic_solubility. In short, it runs like this:
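Compound serially diluted in DMSO at 100x final and diluted 100-fold into phosphate buffered saline. After 18 h at 37°C, turbidity read at 540 nm. Turbid if absorbance exceeded blank mean + 3 SD. Result is the highest concentration showing no turbidity.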

Series [2] deals with cGMP-specific 3',5'-cyclic phosphodiesterase (Homo sapiens, UniProt O76074). Put plainly: Inhibition of human recombinant PDE5A1 using FAM-labelled cGMP as substrate after 60 mins by fluorescence polarization assay. In short, it runs like this:
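Fluorescence polarization assay, room temperature, 60 min, with 100 nM FAM-cGMP and 0.1-0.45 ng PDE5 or 22.5-250 ng PDE6. Binding agent then added for 60 min; read at ex 485/em 528 nm. Duplicates at each concentration. Activity normalized to no-compound and no-enzyme controls; IC50 from sigmoidal dose-response fit.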
In general terms: Fluorescence polarisation rises when a labelled molecule tumbles more slowly, as on binding a larger partner.

Series [3] relates to Mus musculus. Put plainly: Elevation of cGMP levels in hippocampal slices of wild type C57Bl6 mouse at 3 mg/kg, ip administered for 30 mins followed by foot shock measured at 10 to 60 secs after shock by enzyme immunoassay relative to control. It counts as functional. In short, it runs like this: (§1)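 Male and female C57Bl6 mice, 2-3 months old, 20-25 g, given i.p. drug or vehicle (2% DMSO & 2% Tween). Foot shock 30 min after dosing; killed by cervical dislocation and decapitation at 10 s, 1 min or 3 min. Hippocampi snap-frozen. cGMP measured by enzyme immunoassay in duplicate and normalised to BCA protein; n=3 per group; compared with vehicle.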

Series [4] has as its system Hippocampus. In words: Antialzheimer activity in […] transgenic mouse hippocampal slices assessed as long-term residual potentiation at 50 nM administered via bath perfusion for 10 mins prior to tetanus measured at the last 5 mins of 2 hrs recording (reference value: 137.90 +/- 10.83%). It counts as functional. In a few lines: (§2)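 Acute hippocampal slices from 3–4 month old APP/PS1 transgenic mice or WT littermates. Slices received 50 nM compound or vehicle through bath perfusion for 10 min before tetanus. Residual potentiation was taken as the mean over the last 5 min of a 2 h recording. Experiments were blinded, values are SEM, and groups were compared by 2-way ANOVA for repeated measures.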

Series [5] relates to Mus musculus. Put plainly: Elevation of cGMP levels in hippocampal slices of wild type C57Bl6 mouse at 10 mg/kg, ip administered for 30 mins followed by foot shock measured at 180 secs after shock by enzyme immunoassay relative to control. Type of series: functional. In short, it runs like this: as §1
Series [6] concerns Mus musculus. Put plainly: Antialzheimer activity in APP1/PS1 transgenic mouse assessed as rescue contextual memory by measuring freezing at 3 mg/kg, ip administered daily for 3 weeks by contextual fear memory test (reference value: 15%). It counts as functional. In a few lines:
(§3)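 Mice (APP/PS1 or wild-type) dosed 3 mg/kg i.p. daily for 3 weeks from age 3-4 months. Contextual fear learning scored 24 h after training as freezing (no movement except respiration) over 5 min in the training chamber. Mice tested at 3-4 months or at 6-7 months of age. Experiments blind; mean ± SEM.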

Series [7] in a line: Drug level in mouse brain at 25 mg/kg, ip measured at 0.25 hrs post dose by LC/MS analysis. Type of series: ADME, organism-based. The settings on record: read-out: Drug uptake. In short, it runs like this: (§4)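 Mice given 25 mg/kg i.p., 3 animals per time point, sampled up to 2 h. Plasma taken from heparinized retro-orbital blood; brain homogenized in methanol. Both extracted with methanol plus internal standard and quantified by LC/MS against a standard curve. Half-life from single-phase exponential decay fit.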

In series [8] the test system is Mus musculus. In words: Toxicity in wild type C57Bl6 mouse assessed as effect on number of errors at 3 mg/kg, ip administered daily for 3 weeks by 2 day radial arm water maze test. It counts as organism-based. The settings on record: in vivo. In a few lines:
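Wild-type mice given 3 mg/kg i.p. daily for 3 weeks from age 3-4 months. Tested in 2-day radial arm water maze, with a hidden platform in one of 6 arms. Errors counted, averaged per mouse over blocks of 3 trials. Blind scoring; SEM.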

In series [9] the test system is Mus musculus. In words: Elevation of cGMP levels in hippocampal slices of wild type C57Bl6 mouse at 10 mg/kg, ip administered for 30 mins followed by foot shock measured at 10 to 60 secs after shock by enzyme immunoassay relative to control. It counts as functional. In a few lines: as §1
The subject of series [10] is Mus musculus. Put plainly: Antialzheimer activity in 3 to 4 months old APP1/PS1 transgenic mouse assessed as effect on number of errors at 3 mg/kg, ip administered daily for 3 weeks measured at age of 6 to 7 months by 2 day radial arm water maze test (reference value: 2.5). Type of series: functional.
Series [11] is described as follows: Plasma concentration in mouse at 25 mg/kg, ip measured at 0.25 hrs post dose by LC/MS analysis. Type of series: ADME, organism-based. In short, it runs like this: as §4
Series [12] deals with Mus musculus. In words: Antialzheimer activity in 3 to 4 months old APP1/PS1 transgenic mouse assessed as effect on freezing at 3 mg/kg, ip administered daily for 3 weeks measured at age of 6 to 7 months by contextual fear memory test (reference value: 15%). It counts as functional. In a few lines: as §3
In series [13] the test system is Liver. Put plainly: Half life in mouse liver microsomes at 1 uM measured up to 60 mins by LC-MS/MS analysis. It counts as ADME, microsome. The settings on record: 1 h. In short, it runs like this: (§5)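 Liver microsomes incubated with test compound at 1 µM final, 37°C, after a 3 min preincubation without cofactor, alongside a testosterone control. Protein precipitated; samples analyzed by LC-MS/MS with electrospray. Peak area ratio to internal standard compared with time 0 to give % remaining. Half-life from single-phase exponential decay fit.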
In general terms: Microsomes from liver hold many membrane-bound enzymes, among them those of drug oxidation.

Series [14] relates to Mus musculus. Put plainly: Elevation of cGMP levels in hippocampal slices of wild type C57Bl6 mouse at 3 to 10 mg/kg, ip administered for 30 mins followed by foot shock measured at 10 to 180 secs after shock by enzyme immunoassay. It counts as functional, organism-based. In a few lines:
(§6)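 2-3 month old male and female C57Bl6 mice (20-25 g) dosed i.p. at 3 or 10 mg/kg in 2% DMSO & 2% Tween, or vehicle alone. Foot shock given 30 min later. Killed 10 s, 1 min or 3 min after shock. Hippocampi snap frozen. cGMP measured by enzyme immunoassay in duplicate and normalized to BCA protein. n=3 per group.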

Series [15] deals with Mus musculus. Put plainly: Plasma half life in mouse at 25 mg/kg, ip measured at 0.25 hrs post dose by LC/MS analysis. The settings on record: in vivo. Type of series: ADME, organism-based. In short, it runs like this: as §4
For series [16], the system named is Mus musculus. In words: Elevation of cGMP levels in hippocampal slices of wild type ip dosed C57Bl6 mouse administered for 30 mins followed by foot shock measured at 10 to 60 secs after shock by enzyme immunoassay. Type of series: functional, organism-based. In short, it runs like this:
as §6

In series [17] the test system is Mus musculus. Put plainly: Toxicity in wild type C57Bl6 mouse assessed as effect on freezing at 3 mg/kg, ip administered daily for 3 weeks by contextual fear memory test. Type of series: organism-based. Particulars: in vivo, 504 h. In short, it runs like this:
as §3

Series [18] has as its system Liver. Put plainly: Half life in human liver microsomes at 1 uM measured up to 60 mins by LC-MS/MS analysis. Type of series: ADME, microsome. Particulars: 1 h. In short, it runs like this: as §5
Series [19] has as its system Mus musculus. In words: Antialzheimer activity in 3 to 4 months old APP1/PS1 transgenic mouse model assessed as long-term residual potentiation in hippocampal slices at 3 mg/kg, ip administered daily for 3 weeks measured at age of 6 to 7 months (reference value: 164.11 +/- 10.36%). Type of series: functional.
The test system of series [20] is Mus musculus. Put plainly: Antialzheimer activity in APP1/PS1 transgenic mouse assessed as effect on number of errors at 3 mg/kg, ip administered daily for 3 weeks by 2 day radial arm water maze test (reference value: 3). Type of series: functional.
The test system of series [21] is Hippocampus. In words: Effect on long-term residual potentiation in wild type C57Bl6 mouse hippocampal slices at 50 nM administered via bath perfusion for 10 mins prior to tetanus measured at the last 5 mins of 2 hrs recording. Type of series: ADME, tissue-based. The settings on record: 0.05 µM. In a few lines:
as §2

In series [22] the target is Cone cGMP-specific 3',5'-cyclic phosphodiesterase subunit alpha' (Homo sapiens, UniProt P51160). In words: Inhibition of human recombinant PDE6C using FAM-labelled cGMP as substrate after 60 mins by fluorescence polarization assay.
The species entered for series [23] is Homo sapiens. In words: Selectivity ratio of IC50 for human recombinant PDE6C to IC50 for human recombinant PDE5A1.

Chain of Cone cGMP-specific 3',5'-cyclic phosphodiesterase subunit alpha' (P51160 whole entry): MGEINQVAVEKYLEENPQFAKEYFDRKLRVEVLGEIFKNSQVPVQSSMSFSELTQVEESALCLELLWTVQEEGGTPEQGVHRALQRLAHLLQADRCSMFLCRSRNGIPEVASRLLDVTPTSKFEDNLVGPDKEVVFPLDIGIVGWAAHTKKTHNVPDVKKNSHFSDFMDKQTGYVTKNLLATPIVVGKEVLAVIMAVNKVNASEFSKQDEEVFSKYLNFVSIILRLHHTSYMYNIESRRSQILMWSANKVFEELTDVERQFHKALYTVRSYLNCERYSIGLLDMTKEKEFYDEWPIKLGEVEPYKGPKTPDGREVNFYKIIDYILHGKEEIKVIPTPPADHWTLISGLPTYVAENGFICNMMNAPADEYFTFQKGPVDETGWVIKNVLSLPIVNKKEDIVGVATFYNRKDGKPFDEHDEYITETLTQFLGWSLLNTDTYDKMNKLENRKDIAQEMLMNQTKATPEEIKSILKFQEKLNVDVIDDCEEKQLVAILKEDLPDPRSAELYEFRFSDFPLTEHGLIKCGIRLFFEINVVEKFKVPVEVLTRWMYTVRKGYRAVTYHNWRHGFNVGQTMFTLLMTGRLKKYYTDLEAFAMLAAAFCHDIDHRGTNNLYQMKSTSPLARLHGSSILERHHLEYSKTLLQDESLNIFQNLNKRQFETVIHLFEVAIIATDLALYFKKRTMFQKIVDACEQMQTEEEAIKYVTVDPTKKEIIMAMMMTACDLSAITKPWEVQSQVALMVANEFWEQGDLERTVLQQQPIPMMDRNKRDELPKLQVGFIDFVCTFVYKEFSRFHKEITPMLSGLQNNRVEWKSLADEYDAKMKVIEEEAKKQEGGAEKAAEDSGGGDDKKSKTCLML

In the case of `COc1ccc(CNc2c(CO)cnc3c(C4CC4)cc(C#N)cc23)cc1Cl`, in [1], the solubility kinetic at 18 h was less than 3.9 µM.

Turning to `CCN1CCc2nc3ccc(C#N)cc3c(NCc3ccc(OC)c(Cl)c3)c2C1`, the IC50 (in general, the concentration that inhibits the measured activity by half) in [2] worked out at 0.19 nM.

As for `COc1c(F)cc(CNc2c3c(nc4ccc(C#N)cc24)CCN(C(C)=O)C3)cc1Cl`, the IC50 in [2] turned out to be 0.32 nM.

As to `COc1ccc(CNc2c3c(nc4ccc(C#N)cc24)CCN(C)C3)cc1Cl`, in series [2], the IC50 stood at 0.59 nM.

As to `COc1ccc(CNc2c3c(nc4ccc(Br)cc24)CCN(C(C)=O)C3)cc1Cl`, the IC50 in [2] is 3.1 nM.

For the compound `COc1ccc(CNc2c3c(nc4ccc(C#N)cc24)CCN(C(C)=O)C3)cc1Cl`, the “fold change (FC)” value stood at 1.5 in [3], 1.3 in series [5] and 1.7 in series [9]. The Activity was 201.76% in series [4]; 30% in series [6]; “Non-Toxic” in series [8]; 1 in series [10]; 40% in [12]; “Dose-dependent effect” in series [16]. Also, the Activity is listed as 30% in [17], 226.22% in [19], 1 in [20] and “Non-Toxic” in series [21]. Besides, the values for the concentration at 0.25 h in series [7] and in [11] were 492 ng/g and 1570 ng/mL, respectively. In addition, the t1/2 was 3.2 min in series [13], 64.2 min in series [15] and 6 min in series [18]. For the same compound, the outcome in series [14] was Active. Moreover, the solubility kinetic at 18 h in series [1] is greater than 500 µM.

In the case of `CC(=O)N1CCc2nc3ccc(C#N)cc3c(NCc3ccc(OC(F)(F)F)c(Cl)c3)c2C1`, the IC50 in series [2] was found to be 337 nM.

As for `CCN1Cc2nc3ccc(C#N)cc3c(NCc3ccc(OC)c(Cl)c3)c2C1=O`, the IC50 in series [22] stood at 6.6 nM. For the same compound, the solubility kinetic at 18 h in series [1] was found to be 3.1 µM (≈ 1.26 µg/mL). Further, the Ratio IC50 in series [23] turned out to be 100.

`CC(=O)N1CCc2nc3ccc(C#N)cc3c(NCc3ccnc(Cl)c3)c2C1`: the 50% inhibitory concentration (IC50) in series [2] was 57 nM.

Regarding `COc1ccc2nc3c(c(NCc4ccc(OC)c(Cl)c4)c2c1)CN(C(C)=O)CC3`, the IC50 in [2] was found to be 45.2 nM.

For `CC(=O)N1CCc2nc3ccc(C#N)cc3c(NCc3ccc(F)c(Cl)c3)c2C1`, the IC50 in [2] worked out at 1.5 nM.
